From ChEMBL document CHEMBL1135527, “Synthesis and evaluation of 2'-substituted 4-(4'-carboxy- or 4'-carboxymethylbenzylidene)-N-acylpiperidines: highly potent and in vivo active steroid 5alpha-reductase type 2 inhibitors” (J Med Chem, 2002)

How the values were obtained:
[1] = biological target: T1, 3-oxo-5-alpha-steroid 4-dehydrogenase 1 (Homo sapiens, UniProt P18405); assay: In vitro inhibitory activity against Steroid 5-alpha-reductase type I of human DU 145 prostatic tumor cell line
T1 sequence (P18405 whole entry): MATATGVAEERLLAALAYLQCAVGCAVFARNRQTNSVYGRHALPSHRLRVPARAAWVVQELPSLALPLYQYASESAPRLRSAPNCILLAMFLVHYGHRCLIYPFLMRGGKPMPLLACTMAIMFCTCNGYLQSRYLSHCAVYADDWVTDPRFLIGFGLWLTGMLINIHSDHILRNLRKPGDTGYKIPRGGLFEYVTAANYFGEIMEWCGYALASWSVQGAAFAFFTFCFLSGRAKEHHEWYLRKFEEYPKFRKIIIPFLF
In short: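 Intact human prostatic carcinoma DU145 cells (type 1 enzyme source), seeded at 180 000 cells/well and left to adhere overnight, incubated 6 h at 37 °C in 5% CO2 with compound in DMSO in complete medium; substrate tritiated androstenedione 5 nM. Medium extracted with diethyl ether, steroids separated by radio-HPLC. Screened at 10 μM, duplicate; product formed as % of uninhibited control.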

[2] = biological target: T2, 3-oxo-5-alpha-steroid 4-dehydrogenase 2 (Homo sapiens, UniProt P31213); assay: Inhibition of Steroid 5-alpha-reductase type 2 from human benign prostatic hyperplasia (BPH) tissue
T2 sequence (P31213 whole entry): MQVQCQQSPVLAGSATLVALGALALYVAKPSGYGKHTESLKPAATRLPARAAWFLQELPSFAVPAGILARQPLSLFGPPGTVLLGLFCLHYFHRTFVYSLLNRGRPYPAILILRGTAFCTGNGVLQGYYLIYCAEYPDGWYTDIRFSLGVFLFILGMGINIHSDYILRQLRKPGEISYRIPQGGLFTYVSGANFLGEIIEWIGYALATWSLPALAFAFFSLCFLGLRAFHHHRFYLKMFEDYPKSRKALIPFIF
In short: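 Human BPH prostate 105000g pellet (nuclei, mitochondria, microsomes) prepared in citrate buffer pH 5.5. Incubation of about 125 μg protein for 30 min at 37 °C in 40 mM citrate pH 5.5 with 100 μM NADPH, 0.21 μM [1,2-³H]testosterone and 2% DMSO. Reaction stopped with NaOH, steroids extracted with ether, T/DHT separated by radio-HPLC. Single 10 μM test or IC50; duplicates.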

[3] = biological target: T3, 3-oxo-5-alpha-steroid 4-dehydrogenase 2 (Rattus norvegicus, UniProt P31214); assay: Inhibition of Steroid 5-alpha-reductase type 2 of rat ventral prostate (RVP); format: tissue-based, Prostate gland
T3 sequence (P31214 whole entry): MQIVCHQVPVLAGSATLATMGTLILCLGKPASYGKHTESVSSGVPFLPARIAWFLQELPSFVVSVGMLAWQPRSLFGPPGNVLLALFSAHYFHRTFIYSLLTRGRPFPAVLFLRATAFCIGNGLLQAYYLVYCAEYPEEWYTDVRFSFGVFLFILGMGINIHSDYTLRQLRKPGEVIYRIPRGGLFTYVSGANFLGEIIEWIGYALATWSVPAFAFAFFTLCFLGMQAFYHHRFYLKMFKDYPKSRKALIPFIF
In short: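 Type 2 source: rat ventral prostate homogenized in citrate buffer pH 5.5, 105000g pellet. About 250 μg protein incubated 30 min at 37 °C in 40 mM citrate pH 5.5 with 200 μM NADPH, 0.21 μM [1,2-³H]testosterone and 2% DMSO. NaOH stop, ether extraction, radio-HPLC of T/DHT. Result given as % inhibition at 10 μM or IC50, run in duplicate.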

[4] = biological target: T4, 3-oxo-5-alpha-steroid 4-dehydrogenase 1 (Rattus norvegicus, UniProt P24008); assay: Inhibition of Steroid 5-alpha-reductase type I from rat ventral prostate (RVP); format: tissue-based, Prostate gland
T4 sequence (P24008 whole entry): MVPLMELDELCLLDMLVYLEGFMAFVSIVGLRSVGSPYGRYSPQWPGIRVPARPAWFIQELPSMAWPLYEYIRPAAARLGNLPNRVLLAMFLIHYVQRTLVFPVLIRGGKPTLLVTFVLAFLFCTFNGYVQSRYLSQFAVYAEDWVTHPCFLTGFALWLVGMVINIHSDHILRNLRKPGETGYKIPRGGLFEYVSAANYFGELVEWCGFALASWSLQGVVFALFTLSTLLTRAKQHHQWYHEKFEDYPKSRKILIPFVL
In short: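 Rat ventral prostate 105000g pellet made in 20 mM phosphate pH 6.6 with […] and 1 mM DTT at 0–4 °C. About 250 μg protein incubated 30 min at 37 °C in 40 mM phosphate pH 6.6 with 200 μM NADPH, 0.21 μM [1,2-³H]testosterone and 2% DMSO. Ether extraction, radio-HPLC of T and DHT. % inhibition at 10 μM or IC50; duplicates.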

IC50 [1]: 41 nM
IC50 [2]: 5 nM
IC50 [3]: 11 nM
IC50 [4]: 10 nM
SMILES: CC(C)(C)NC(=O)[C@H]1CC[C@H]2[C@@H]3CC[C@H]4NC(=O)C=C[C@]4(C)[C@H]3CC[C@]12C [FINASTERIDE]
